According to ChEMBL document CHEMBL5357049, “Discovery of new dibenzodiazepine derivatives as antibacterials against intracellular bacteria” (RSC Med Chem, 2024):

Assays:
Salmonella typhimurium = assay: Antibacterial activity against Salmonella typhimurium ATCC14028 infected in mouse RAW264.7 cells assessed as reduction in intracellular bacterial growth incubated for 24 hrs in presence of gentamicin by CMFDA and DAPI staining based high-content screening method; assay type: functional, organism-based, Salmonella enterica subsp. enterica serovar Typhimurium; conditions: Salmonella enterica, ATCC14028, RAW264.7, 24 h
Summary of the method: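 RAW264.7 seeded at 10^4 cells/well for 20 h, then infected at MOI 50 with RFP-expressing ATCC14028 (subcultured 2 h, OD600 0.6 ≈ 1.5×10^8 CFU/mL). After 1 h infection: 100 µg/mL gentamicin 1 h, then compound with 20 µg/mL gentamicin for 24 h. Stained with 2.5 µM CMFDA, fixed in 3.7% formaldehyde, DAPI nuclei; nuclei and intracellular bacteria counted by imaging, 10× objective.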

[1] = Cytotoxicity against mouse RAW264.7 cells assessed as reduction in cell viability incubated for 24 hrs by MTT assay; assay type: toxicity, cell-based
Summary of the method: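 Cells seeded at 10^5 cells/mL, grown 20 h at 37°C, 5% CO2, then exposed to compound for 24 h. Medium replaced with 0.5 mg/mL MTT for 1 h, formazan dissolved in DMSO, absorbance read at 570 nm; CC50 calculated. HT-29 and HCT-116 kept in McCoy's 5A with 10% FBS, THP-1 in RPMI 1640 with 10% FBS, others in DMEM with 10% FBS.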

[2] = Selectivity ratio of CC50 for cytotoxicity against mouse RAW264.7 cells to EC50 for antibacterial activity against Salmonella typhimurium ATCC14028 infected in mouse RAW264.7 cells; assay type: toxicity, cell-based; conditions: read-out: Ratio CC50/EC50

SMILES: Cc1cc2c(s1)Nc1ccccc1N=C2NCCCN1CCCC1
- EC50 (Salmonella typhimurium): 1.14 µM
- CC50 at 24 h [1]: 76.8 µM
- selectivity ratio [2]: 67.3

SMILES: O=C(O)c1cn(C2CC2)c2cc(N3CCNCC3)c(F)cc2c1=O [CIPROFLOXACIN]
- EC50 (Salmonella typhimurium): 0.06 µM

SMILES: Cc1cc2c(s1)Nc1ccccc1N=C2NCCN(C)C
- EC50 (Salmonella typhimurium): 1.48 µM
- CC50 at 24 h [1]: 126 µM
- selectivity ratio [2]: 85.3

SMILES: CN(C)CCNC1=Nc2cccnc2Nc2ccc(Cl)cc21
- EC50 (Salmonella typhimurium): 6.09 µM
- CC50 at 24 h [1]: 159 µM
- selectivity ratio [2]: 26.1

SMILES: Cc1cc2c(s1)Nc1ccccc1N=C2NCCN1CCCCC1
- EC50 (Salmonella typhimurium): 2.36 µM
- CC50 at 24 h [1]: 38.9 µM
- selectivity ratio [2]: 16.5

SMILES: Clc1ccc2c(c1)C(NCCN1CCNCC1)=Nc1cccnc1N2
- EC50 (Salmonella typhimurium): 8.82 µM
- CC50 at 24 h [1]: 123 µM
- selectivity ratio [2]: 13.9

SMILES: c1ccc2c(c1)N=C(NCCN1CCCCC1)c1ccccc1N2
- EC50 (Salmonella typhimurium): 3.7 µM
- CC50 at 24 h [1]: 110 µM
- selectivity ratio [2]: 29.8

SMILES: c1ccc2c(c1)N=C(NCCN1CCNCC1)c1ccccc1N2
- EC50 (Salmonella typhimurium): > 30 µM
- CC50 at 24 h [1]: 128 µM
